Assay outcomes (PubChem)
Rpn11 block: Rpn11 (human) deubiquitinase inhibition. human 26S proteasome, Ub4-pepOG fluorescence polarization; 20S core pre-blocked with epoxomicin. 0.59% of 360,000 active. AID 588493. inhibition, % at 20 µM;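 active = inhibition at 20 µM, scaled to each plate's controls, above about 33%, limit read from the data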
SENP1 inh: SENP1 (human) catalytic domain inhibition; Q9P0U3; recombinant SENP1 catalytic domain, CyPet-SUMO1-YPet FRET cleavage; inhibition, % at 10 µM; 0.21% of 360,000 active; AID 624204;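 active = inhibition at least 30% at 10 µM, raw YFP signal under a set limit, fluorescence ratio 0.5 to 1.5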
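system = hSENP1 catalytic domain, recombinant | reagent = SFCypet-SUMO1-SFYpet substrate at 25 nM | doses = one dose per compound, 10 µM, 0.5% DMSO | incubation = enzyme reaction for 50 min at room temperature, dark | measured by = FRET, CFP and YFP emission | controls = no-enzyme low, enzyme-DMSO high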
CSN inh: inhibitors of human CSN-mediated cullin deneddylation | inhibition, % at 12.5 µM | 0.38% of 360,000 active | Purified CSN, SCF-Nedd8-OG deneddylation, fluorescence polarization | AID 651999;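 active = pattern-corrected inhibition above about 35%, with an unprinted fluorescence ratio check between 0.5 and 1.5, limit read from the data, passing the limit was not always enough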
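Test system: Human Csn5 produced in HEK293T cells | Compound: 12.5 µM single point | Times: 90 min, room temperature | Signal: Fluorescence polarization readout | Read-out basis: % inhibition of substrate cleavage by Csn5 | Controls: no-enzyme wells high, enzyme-with-substrate wells low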
TPT1 inh: inhibitors of Candida albicans tRNA 2'-phosphotransferase TPT1; recombinant caTPT1, FP RNA substrate dephosphorylation; inhibition, % at 5 µM; 0.81% of 300,000 active; AID 1962;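 active = inhibition above the mean of all tested compounds plus 3 SD, set per screening campaign, cut at about 24% in these data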
HNF4A DNA FP: change in binding of human HNF4 alpha to DNA; P41235; HNF4a-FITC DNA binding, fluorescence polarization, 1 h; activity change, % at 10 µM; 0.3% of 360,000 active; AID 1224865; in the data active = activity change above about 30%, passing the limit was not always enough
Rpn11 confirm: Rpn11 inhibition confirmation, single concentration | purified human 26S proteasome, Ub4-pepOG fluorescence polarization; proteasome pretreated with epoxomicin | shares compounds with Rpn11 block | 29% of 1,900 active | inhibition, % at 20 µM
MMP-2 counter: blocks human MMP-2, flagging nonselective RPN11 hits. shares compounds with Rpn11 block. recombinant MMP-2, FRET peptide cleavage fluorescence. inhibition, % at 20 µM. 4% of 1,900 active;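 also: human MMP-2 activated beforehand with APMA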
Thrombin FP: counter-screen for RPN11 inhibitors: inhibition of bovine thrombin | inhibition, % at 20 µM | shares compounds with Rpn11 block | bovine thrombin cleavage of Ub4-pepOG, fluorescence polarization | AID 602333 | 13% of 1,900 active;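 active = mean inhibition at least 40% at 20 µM, or signal 3 deviations below plate average, so some actives read negative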
Target sequence (P00735 whole entry, looked up): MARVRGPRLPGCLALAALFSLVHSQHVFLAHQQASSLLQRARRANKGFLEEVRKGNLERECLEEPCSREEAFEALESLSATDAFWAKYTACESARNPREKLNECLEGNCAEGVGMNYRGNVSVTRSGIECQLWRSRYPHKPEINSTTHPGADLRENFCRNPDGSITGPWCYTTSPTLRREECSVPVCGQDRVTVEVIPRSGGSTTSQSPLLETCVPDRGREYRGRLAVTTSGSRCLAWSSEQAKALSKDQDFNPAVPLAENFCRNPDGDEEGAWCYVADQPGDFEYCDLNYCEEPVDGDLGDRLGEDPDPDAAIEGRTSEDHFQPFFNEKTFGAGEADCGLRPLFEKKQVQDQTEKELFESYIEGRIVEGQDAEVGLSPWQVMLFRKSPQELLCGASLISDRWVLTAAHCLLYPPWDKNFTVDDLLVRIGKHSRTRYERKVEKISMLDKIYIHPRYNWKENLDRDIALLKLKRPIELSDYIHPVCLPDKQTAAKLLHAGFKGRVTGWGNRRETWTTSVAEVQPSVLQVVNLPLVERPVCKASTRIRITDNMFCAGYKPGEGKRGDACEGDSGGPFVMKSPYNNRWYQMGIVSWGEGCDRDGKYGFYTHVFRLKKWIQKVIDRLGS
Each line names hits and unclear results; the compound was inactive in the other large screens (follow-up assays come after a bar, where shown). A selection: hits, their analogues and other compounds. The true share with any hit is near 1.6%. Rule as the data show it, unless noted: active = inhibition above about 40%; inactive = the rest.

O=C(NN1C(=O)CSC1=S)c1cccnc1	none (not shown: Rpn11 block)
CCOC(=O)N1CCN(C(=O)c2nc3ccccc3s2)CC1	Rpn11 block 111 | Rpn11 confirm inactive | MMP-2 counter inactive | Thrombin FP inactive
COc1cccc(NC(=O)CN(C)C(=O)CC2CCCCC2)c1	none (no result: TPT1 inh)
CCCNC(=O)c1cc(C2CCCN(C(=O)c3ccc(NC(C)=O)cc3)C2)on1 (centres undefined)	none (no result: TPT1 inh)
COc1ccc(-c2csc(NCCc3nc4cc(Cl)c(N5CCCCC5)cc4n3CCOCCO)n2)cc1	Rpn11 block 42 | Rpn11 confirm inactive | MMP-2 counter inactive | Thrombin FP inactive
COc1ccc(CCNc2ccc(C(CC(N)=O)NC(=O)Cc3ccc(Br)cc3)cc2[N+](=O)[O-])cc1 (centres undefined)	Rpn11 block 55 | Rpn11 confirm inactive | MMP-2 counter inactive | Thrombin FP inactive
COCCCNC1=C(C#N)C(=O)NC(c2cccs2)S1 (centres undefined)	none (no result: TPT1 inh)
NC(=O)c1c(NC(=O)COC(=O)c2ccc(S(=O)(=O)Nc3ccccc3)cc2)sc2c1CCCC2	none
COc1ccc(-c2ccc(NC(=O)c3ccc(Br)o3)cc2)nn1	Rpn11 block 77 | Rpn11 confirm inactive | MMP-2 counter inactive | Thrombin FP inactive
O=C(N/N=C/c1ccc[nH]1)c1ccc([N+](=O)[O-])cc1	none
Cc1ccc(NC(=O)c2cc(Cl)ccc2[N+](=O)[O-])cc1C	none
COC(=O)c1ccc(NC(=O)CCN2CCN(c3ccccc3)CC2)cc1	Rpn11 block 154 | Rpn11 confirm inactive | MMP-2 counter inactive | Thrombin FP inactive
O=C(N/N=C/C=C/c1ccccc1)c1cc2c(ccc3ccccc32)o1	Rpn11 block 99, CSN inh 42 | Rpn11 confirm inactive | MMP-2 counter inactive | Thrombin FP inactive
O=C1Nc2ccccc2SC1=Cc1ccccc1	none (no result: TPT1 inh)
O=C(C[n+]1ccc(C(=O)N/N=C/c2ccc(O)cc2)cc1)c1ccccc1	Rpn11 block 104 | Rpn11 confirm inactive | MMP-2 counter inactive | Thrombin FP inactive
COc1cc2sc3ccc(C#Cc4ccccn4)cc3c(=O)c2cc1OC	Rpn11 block 55.7, CSN inh 54.4 | Rpn11 confirm inactive | MMP-2 counter inactive | Thrombin FP inactive
COc1ccc(/C=C2\SC(=S)N(CC(=O)N3CCN(C)CC3)C2=O)cc1	none
COc1ccccc1-n1c(C)cc(/C=C2\C(=N)N3N=C(CC(=O)N4CCOCC4)SC3=NC2=O)c1C	none
CC1=CC(=C(C#N)C#N)c2ccccc2N1C	Rpn11 block 43 | Rpn11 confirm 125 | MMP-2 counter inactive | Thrombin FP 56
CN(C)c1cc2c3ccccc3n(C)c2cc1N	none (no result: TPT1 inh)
COc1cc(/C=C2/SC(=Nc3ccc(O)cc3)NC2=O)ccc1O	Rpn11 block 76 | Rpn11 confirm 70 | MMP-2 counter inactive | Thrombin FP 64
COC(=O)c1ccc(CSc2ncnc3c2sc2nc(N4CCOCC4)c4c(c23)CCCC4)o1	Rpn11 block 41 | Rpn11 confirm inactive | MMP-2 counter inactive | Thrombin FP inactive
COc1cc(/C=C2\SC(=S)N(CC(=O)Nc3ccccn3)C2=O)cc(OC)c1OC	Rpn11 block 60 | Rpn11 confirm inactive | MMP-2 counter inactive | Thrombin FP inactive
O=C1CCCN1C(=O)COc1ccccc1[N+](=O)[O-]	none
CCCN(CCC)CC(O)Cn1cc(/C=C/C(=O)c2ccccc2)c2ccccc21 (centres undefined)	Rpn11 block 39 (no result: TPT1 inh) | Rpn11 confirm inactive | MMP-2 counter inactive | Thrombin FP inactive
CCCCCCCCCCCCCCCC[N+](C)(C)Cc1ccc(F)cc1	Rpn11 block 63 (no result: TPT1 inh) | Rpn11 confirm 88 | MMP-2 counter inactive | Thrombin FP inactive
CCOC(=O)Cn1ncc(-c2ccccc2)c1N	Rpn11 block 168.8 | Rpn11 confirm inactive | MMP-2 counter inactive | Thrombin FP inactive
CNC(=O)/C(C#N)=C/c1c(N(Cc2ccccc2)Cc2ccccc2)nc2ccccn2c1=O	none
COC(=O)C1=CN(c2ccc(OC)cc2OC)C(N)=C(C#N)C1c1cccc([N+](=O)[O-])c1 (centres undefined)	none (no result: Rpn11 block, TPT1 inh)
CN(CC(=O)Nc1cccc(F)c1)CC(=O)Nc1cccc(S(=O)(=O)N2CCCCC2)c1	none (no result: TPT1 inh)
CCc1ccc(N=C2NC(=O)/C(=C/c3cc(OC)c(O)c(OC)c3)S2)cc1	none (not shown: Rpn11 block, TPT1 inh)
Cc1ccc(-n2c(C)cc(/C=C3\SC(=O)NC3=O)c2C)cc1	none
COc1cc(OC)cc(-c2c(C#Cc3ccsc3)c3cc(-c4ccc(C(N)=O)cc4)ccc3n2C)c1	Rpn11 block 48 (no result: TPT1 inh) | Rpn11 confirm inactive | MMP-2 counter inactive | Thrombin FP inactive
O=C(COC(=O)CNC(=O)c1ccccc1F)Nc1ccc2c(c1)OCO2	none (no result: TPT1 inh)
COc1cc(/C=C(\C#N)C(=O)Nc2cc(C(F)(F)F)ccc2Cl)ccc1OCC(=O)Nc1cccc(C(F)(F)F)c1	Rpn11 block 80 | Rpn11 confirm 59 | MMP-2 counter inactive | Thrombin FP inactive
CCC(=O)NNC(=S)NC(=O)c1ccc(C)cc1	none
COc1cc(/C=C2\SC(=Nc3ccccc3OC)NC2=O)ccc1O	Rpn11 block 74 | Rpn11 confirm 47 | MMP-2 counter inactive | Thrombin FP 51
CCCCCCc1cc2cc(S(=O)(=O)c3ccc(Cl)cc3)c(=O)oc2cc1O	none
O=C(N/N=C/c1sc(N2CCOCC2)nc1-c1ccccc1)c1ccccc1O	Rpn11 block 58 | Rpn11 confirm inactive | MMP-2 counter inactive | Thrombin FP inactive
COc1cccc(C2C(C(=O)c3cc4cccc(OC)c4o3)=C(O)C(=O)N2c2cc(C)on2)c1OC (centres undefined)	none
CCOc1ccc(N2C(=O)/C(=C\c3ccc(O)c(OC)c3)S(=O)(=O)C2c2cccc([N+](=O)[O-])c2)cc1 (centres undefined)	Rpn11 block 57 | Rpn11 confirm inactive | MMP-2 counter inactive | Thrombin FP inactive
CC(=O)c1sc(N/N=C/c2cccc(O)c2)nc1C	none
COc1ccc(Cc2c(-c3ccc(C)cc3)nc3ccc(Cl)cn23)c(C)c1	Rpn11 block 44 (no result: TPT1 inh) | Rpn11 confirm 52 | MMP-2 counter inactive | Thrombin FP inactive
CCOc1ccc2nc(Nc3nc(CSc4nnnn4-c4ccccc4)cc(=O)[nH]3)nc(C)c2c1	Rpn11 block 38 | Rpn11 confirm inactive | MMP-2 counter inactive | Thrombin FP inactive
Cc1ccc(CN(C(=O)c2csnn2)C(C(=O)NC2CCCC2)c2ccccn2)cc1 (centres undefined)	Rpn11 block 48.4 | Rpn11 confirm inactive | MMP-2 counter inactive | Thrombin FP inactive
